This note sets out measurements from ChEMBL document CHEMBL2424522, “Demonic axe-like conjugated alkynes in combating microbes” (2013).

Structures are written as SMILES. Values after ≈ are worked out from the molar mass of the structure shown.

Common to all, as to format: functional
For assay [1], the system named is Candida albicans. Kind of assay: Antifungal activity against Candida albicans MTCC 227 at 50 ug/ml after 48 hrs by agar well diffusion method. The settings on record: MTCC 227, 48 h, read-out: IZ. Summed up:
(§1)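 Test samples and DMSO controls incubated at 27 °C for 48 h. Inhibition zone diameter measured in mm. Three to four replicates per treatment.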

In assay [2] the test system is Saccharomyces cerevisiae. As to the kind of experiment: Antifungal activity against Saccharomyces cerevisiae MTCC 36 at 50 ug/ml after 48 hrs by agar well diffusion method. The settings on record: MTCC 36, 48 h, read-out: IZ. The essentials: as §1
The subject of assay [3] is Staphylococcus epidermidis. As to the kind of experiment: Antibacterial activity against Staphylococcus epidermidis MTCC 435 by broth dilution method. Summed up:
(§2)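 Broth dilution per NCCL standards; all phosphorus ylides and conjugated alkynes tested in vitro.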

The subject of assay [4] is Saccharomyces cerevisiae. Kind of assay: Antifungal activity against Saccharomyces cerevisiae MTCC 36 at 100 ug/ml after 48 hrs by agar well diffusion method. The conditions noted are these: MTCC 36, 48 h, read-out: IZ. The essentials:
as §1

Assay [5] deals with Escherichia coli. Kind of assay: Antibacterial activity against Escherichia coli MTCC 443 by broth dilution method. The essentials: as §2
On the technique in general: In broth dilution the organism is exposed to a series of concentrations in liquid medium.

The test system of assay [6] is Aspergillus niger. As to the kind of experiment: Antifungal activity against Aspergillus niger MTCC 344 at 100 ug/ml after 48 hrs by agar well diffusion method. The settings on record: MTCC 344, 48 h, read-out: IZ. Summed up: as §1
(In general: Agar diffusion results depend on both activity and mobility in agar.)

For assay [7], the system named is Aspergillus niger. Kind of assay: Antifungal activity against Aspergillus niger MTCC 344 at 50 ug/ml after 48 hrs by agar well diffusion method. The conditions noted are these: MTCC 344, 48 h, read-out: IZ. Summed up: as §1
For assay [8], the system named is Diutina rugosa. As to the kind of experiment: Antifungal activity against Candida rugosa NCIM 3462 at 50 ug/ml after 48 hrs by agar well diffusion method. The settings on record: NCIM 3462, 48 h, read-out: IZ. The essentials:
as §1

For assay [9], the system named is Bacillus subtilis. Kind of assay: Antibacterial activity against Bacillus subtilis MTCC 441 by broth dilution method. Summed up: as §2
Assay [10] has as its system Klebsiella pneumoniae. Kind of assay: Antibacterial activity against Klebsiella pneumoniae MTCC 618 by broth dilution method. The essentials:
as §2

Assay [11] deals with Candida albicans. As to the kind of experiment: Antifungal activity against Candida albicans MTCC 227 at 100 ug/ml after 48 hrs by agar well diffusion method. The conditions noted are these: MTCC 227, 48 h, read-out: IZ. Summed up:
as §1

Assay [12] concerns Aspergillus flavus. Kind of assay: Antifungal activity against Aspergillus flavus MTCC 277 at 50 ug/ml after 48 hrs by agar well diffusion method. The conditions noted are these: MTCC 277, 48 h, read-out: IZ. Summed up:
as §1

The test system of assay [13] is Staphylococcus aureus. Kind of assay: Antibacterial activity against Staphylococcus aureus MTCC 96 by broth dilution method. The essentials:
as §2

Assay [14] deals with Pseudomonas aeruginosa. As to the kind of experiment: Antibacterial activity against Pseudomonas aeruginosa MTCC 741 by broth dilution method. Summed up:
as §2

Assay [15] concerns Diutina rugosa. Kind of assay: Antifungal activity against Candida rugosa NCIM 3462 at 100 ug/ml after 48 hrs by agar well diffusion method. The conditions noted are these: NCIM 3462, 48 h, read-out: IZ. The essentials:
as §1

Assay [16] relates to Aspergillus flavus. As to the kind of experiment: Antifungal activity against Aspergillus flavus MTCC 277 at 100 ug/ml after 48 hrs by agar well diffusion method. The conditions noted are these: MTCC 277, 48 h, read-out: IZ. The essentials:
as §1

In the case of `N#CC#Cc1cc(F)c(Cl)nc1Cl`, the zone of inhibition at 50 µg/mL was 11 mm in assay [1]; 0 mm in [2]; 20 mm in assay [7]; 0 mm in [8]; 20 mm in [12]. For the same molecule, the MIC in [3] amounted to 25 µg/mL (≈ 116 µM); in assay [5], 100 µg/mL (≈ 465 µM); in [9], 6.25 µg/mL (≈ 29.1 µM); in [10] it was 12.5 µg/mL (≈ 58.1 µM); in assay [13] it was 12.5 µg/mL (≈ 58.1 µM); in assay [14] it was 100 µg/mL (≈ 465 µM). The zone of inhibition at 100 µg/mL in assay [4] was found to be 10 mm; in [6], 24 mm; in [11], 16 mm; in assay [15], 11 mm; in [16], 25 mm.

With `N#CC#Cc1ccc(Cl)nc1`, the zone of inhibition at 50 µg/mL worked out at 35 mm in [1]; 0 mm in assay [2]; 39 mm in [7]; 33 mm in [8]; 44 mm in assay [12]. For the same molecule, the MIC in assay [3] was determined as 6.25 µg/mL (≈ 38.4 µM); in assay [5], 100 µg/mL (≈ 615 µM); in [9] it was 1.56 µg/mL (≈ 9.6 µM); in [10], 3.12 µg/mL (≈ 19.2 µM); in assay [13], 1.56 µg/mL (≈ 9.6 µM); in [14] it was 0.78 µg/mL (≈ 4.8 µM). Besides, the zone of inhibition at 100 µg/mL in assay [4] was found to be 10 mm; in assay [6] it was 43 mm; in [11], 40 mm; in assay [15], 28 mm; in [16] it was 47 mm.

As for `CC(C)OC(=O)C#Cc1ccc(Cl)nc1`, the zone of inhibition at 50 µg/mL in assay [1] was 13 mm; in assay [2], 11 mm; in [7], 17 mm; in [8], 0 mm; in assay [12], 12 mm. Also, the MIC was found to be 1.56 µg/mL (≈ 6.97 µM) in assay [3]; 100 µg/mL (≈ 447 µM) in [5]; 50 µg/mL (≈ 224 µM) in assay [9]; 12.5 µg/mL (≈ 55.9 µM) in assay [10]; 1.56 µg/mL (≈ 6.97 µM) in assay [13]; 1.56 µg/mL (≈ 6.97 µM) in assay [14]. For the same molecule, the zone of inhibition at 100 µg/mL in assay [4] was 17 mm; in assay [6] it was 23 mm; in [11], 19 mm; in [15] it was 11 mm; in [16], 19 mm.

For `CCOC(=O)C#Cc1ccccc1C`, the zone of inhibition at 50 µg/mL in [1], in [2], in assay [7], in assay [8] and in assay [12] was 0 mm in each case. Besides, the MIC in assay [3], in assay [5], in [9], in assay [10], in [13] and in [14] was greater than 150 µg/mL throughout. Also, the zone of inhibition at 100 µg/mL in assay [4], in assay [6], in assay [11], in assay [15] and in assay [16] was 0 mm throughout.

With `Cc1ccccc1C#CC#N`, the zone of inhibition at 50 µg/mL in assay [1], in assay [2], in assay [7], in assay [8] and in assay [12] was 0 mm each time. Besides, the MIC in [3], in [5], in [9], in [10], in assay [13] and in [14] was greater than 150 µg/mL throughout. Besides, the zone of inhibition at 100 µg/mL in assay [4], in assay [6], in [11], in assay [15] and in assay [16] was 0 mm in each case.

In general, MIC refers to the least concentration at which growth counts as inhibited. A low value points to a more susceptible organism.
